# Measurements reported in publication PMC4301071 (ACS Chemical Biology, 2014).
# *1 amine or outer side, *2 acyl side, *3 side chain or, on linkers, in order; H or OH if unused. Where a SMILES comes first, the peptide text is derived from it. [ ]: non-standard residue; d: D form. The star is where a group is joined. X1 = CN(CCCC[C@H](N[*:1])C(=O)[*:2])CCCCN(O)C(=O)/C=C/C(=O)O; Biotin = O=C1N[C@H]2[C@H](CS[C@H]2CCCCC(=O)*)N1; Bpa = N[C@@H](Cc1ccc(C(=O)c2ccccc2)cc1)C(=O)O; PEG4 = NCCOCCOCCOCCOCCC(=O)O
# What was measured:
# [1] = target: T1, JHDM1A (Homo sapiens, UniProt Q9Y2K7); experiment: Fluorescence polarization; format: binding
# T1 sequence (Q9Y2K7 1-1162): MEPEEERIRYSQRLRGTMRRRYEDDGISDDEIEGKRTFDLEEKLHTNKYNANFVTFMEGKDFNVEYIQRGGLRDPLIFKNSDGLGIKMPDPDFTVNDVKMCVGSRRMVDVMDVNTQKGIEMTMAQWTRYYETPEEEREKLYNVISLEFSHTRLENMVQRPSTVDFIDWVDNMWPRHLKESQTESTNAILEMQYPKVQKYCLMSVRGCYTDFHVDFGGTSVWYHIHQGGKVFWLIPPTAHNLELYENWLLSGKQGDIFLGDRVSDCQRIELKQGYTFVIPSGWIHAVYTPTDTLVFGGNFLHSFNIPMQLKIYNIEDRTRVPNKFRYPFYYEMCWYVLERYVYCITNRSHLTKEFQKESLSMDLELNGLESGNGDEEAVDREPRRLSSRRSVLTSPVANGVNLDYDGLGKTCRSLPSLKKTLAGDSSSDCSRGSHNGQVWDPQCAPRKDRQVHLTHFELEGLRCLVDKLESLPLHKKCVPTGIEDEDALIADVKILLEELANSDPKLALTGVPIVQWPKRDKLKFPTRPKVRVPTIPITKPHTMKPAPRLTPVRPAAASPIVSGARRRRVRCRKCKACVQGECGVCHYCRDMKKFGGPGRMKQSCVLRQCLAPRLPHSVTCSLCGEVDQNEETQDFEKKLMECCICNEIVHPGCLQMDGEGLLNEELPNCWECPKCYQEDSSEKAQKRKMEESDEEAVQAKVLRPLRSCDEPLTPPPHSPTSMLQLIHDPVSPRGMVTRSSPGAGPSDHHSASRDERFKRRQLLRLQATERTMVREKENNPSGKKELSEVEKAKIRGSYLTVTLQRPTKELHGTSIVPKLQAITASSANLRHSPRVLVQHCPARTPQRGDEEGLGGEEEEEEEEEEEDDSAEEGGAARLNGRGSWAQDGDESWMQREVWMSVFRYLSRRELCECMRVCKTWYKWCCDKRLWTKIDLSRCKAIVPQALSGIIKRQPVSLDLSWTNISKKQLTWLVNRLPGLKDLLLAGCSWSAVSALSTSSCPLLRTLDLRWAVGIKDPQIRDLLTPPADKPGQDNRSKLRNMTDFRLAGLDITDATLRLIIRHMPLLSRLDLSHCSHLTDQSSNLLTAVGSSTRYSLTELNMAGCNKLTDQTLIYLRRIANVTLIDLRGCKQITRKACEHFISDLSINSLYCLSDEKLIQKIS
# [2] = target: T1, JHDM1A; experiment: Affinity pulldown of purified JHDM1A in the presence of HeLa histone proteins; format: binding; details: in the absence of UV irradiation
# Outline: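 Acid-extracted HeLa histones were prepared by Triton lysis, then 0.2 N HCl overnight at 4 °C, then lyophilisation. Biotinylated peptide probe (20 μM) was loaded onto streptavidin magnetic beads for 30 min at 4 °C. Recombinant JHDM1A (5 μM) and equal amounts of histones were then added in 25 mM Tris, 100 mM NaCl, 5 μM NiCl2, pH 7.5, for 4 h at 4 °C. The 350 nm, 20 min UV step was omitted. Beads were washed in HEPES/1 M NaCl/1% Triton, then water.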
# [3] = target: JMJD1C/KDM3C (Homo sapiens, UniProt Q15652); experiment: Affinity pulldown from HeLa nuclear lysate, spectral count of JMJD1C/KDM3C; format: binding; details: HeLa nuclear extract
# Outline: (§1)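 HeLa cells were grown in DMEM with 10% FCS and 1% penicillin/streptomycin at 37 °C, 5% CO2. Nuclei were prepared by hypotonic swelling and douncing, extracted in 0.4 M NaCl/20% glycerol buffer, and dialysed into 20 mM HEPES, 100 mM KCl, 2 mM MgCl2, pH 7.9. Streptavidin bead pulldowns used 2 mL lysate, and a no-probe control was included. Bead-bound material was washed, reduced with 4 mM DTT, alkylated with 14 mM iodoacetamide, trypsin-digested on the beads overnight at 37 °C, and run on nanoLC-LTQ/Orbitrap. Searches used human UniProt at 1% FDR, with spectral-count quantification.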
# [4] = target: T2, JMJD2A/KDM4A (Homo sapiens, UniProt O75164); experiment: Affinity pulldown from HeLa nuclear lysate, spectral count of JMJD2A/KDM4A; format: binding; details: HeLa nuclear extract, 20 μM probe 6
# T2 sequence (O75164 2-1064): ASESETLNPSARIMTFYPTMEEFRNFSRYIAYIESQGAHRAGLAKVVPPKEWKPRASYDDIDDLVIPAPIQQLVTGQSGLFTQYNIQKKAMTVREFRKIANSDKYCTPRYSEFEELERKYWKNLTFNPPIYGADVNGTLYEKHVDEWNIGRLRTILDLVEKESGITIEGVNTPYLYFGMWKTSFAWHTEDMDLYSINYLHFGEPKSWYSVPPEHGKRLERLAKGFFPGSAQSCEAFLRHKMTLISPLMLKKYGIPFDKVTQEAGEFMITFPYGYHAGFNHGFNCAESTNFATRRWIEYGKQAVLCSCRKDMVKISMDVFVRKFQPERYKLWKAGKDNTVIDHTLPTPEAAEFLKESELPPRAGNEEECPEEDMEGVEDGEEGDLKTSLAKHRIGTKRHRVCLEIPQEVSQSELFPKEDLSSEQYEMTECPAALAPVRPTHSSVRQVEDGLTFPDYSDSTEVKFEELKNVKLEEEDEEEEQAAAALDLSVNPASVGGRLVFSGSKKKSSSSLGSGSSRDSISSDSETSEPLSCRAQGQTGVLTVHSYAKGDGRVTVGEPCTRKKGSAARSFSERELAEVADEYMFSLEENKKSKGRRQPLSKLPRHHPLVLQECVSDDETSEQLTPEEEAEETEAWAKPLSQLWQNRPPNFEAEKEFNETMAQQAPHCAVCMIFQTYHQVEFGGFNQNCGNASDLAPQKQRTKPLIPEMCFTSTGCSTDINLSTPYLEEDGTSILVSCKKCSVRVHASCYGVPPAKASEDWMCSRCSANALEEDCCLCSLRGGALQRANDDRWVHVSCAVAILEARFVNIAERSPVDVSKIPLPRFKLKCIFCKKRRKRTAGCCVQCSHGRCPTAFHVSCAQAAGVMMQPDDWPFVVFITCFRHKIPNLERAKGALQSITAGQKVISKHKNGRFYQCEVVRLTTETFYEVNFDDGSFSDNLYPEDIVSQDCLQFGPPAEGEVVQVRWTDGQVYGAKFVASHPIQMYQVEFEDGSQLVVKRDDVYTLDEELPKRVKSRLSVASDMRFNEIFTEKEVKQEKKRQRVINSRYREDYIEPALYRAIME
# [5] = system: JMJD2A/KDM4A; experiment: as above; format: binding, human; details: HeLa nuclear extract, 20 μM probe 6, recombinant KDM4A spiked in at 25 nM
# [6] = target: PHF8/KDM7A (Homo sapiens, UniProt Q9UPP1); experiment: Affinity pulldown from HeLa nuclear lysate, spectral count of PHF8/KDM7A; format: binding; details: HeLa nuclear extract
# PHF8/KDM7A, sequence (Q9UPP1 whole entry): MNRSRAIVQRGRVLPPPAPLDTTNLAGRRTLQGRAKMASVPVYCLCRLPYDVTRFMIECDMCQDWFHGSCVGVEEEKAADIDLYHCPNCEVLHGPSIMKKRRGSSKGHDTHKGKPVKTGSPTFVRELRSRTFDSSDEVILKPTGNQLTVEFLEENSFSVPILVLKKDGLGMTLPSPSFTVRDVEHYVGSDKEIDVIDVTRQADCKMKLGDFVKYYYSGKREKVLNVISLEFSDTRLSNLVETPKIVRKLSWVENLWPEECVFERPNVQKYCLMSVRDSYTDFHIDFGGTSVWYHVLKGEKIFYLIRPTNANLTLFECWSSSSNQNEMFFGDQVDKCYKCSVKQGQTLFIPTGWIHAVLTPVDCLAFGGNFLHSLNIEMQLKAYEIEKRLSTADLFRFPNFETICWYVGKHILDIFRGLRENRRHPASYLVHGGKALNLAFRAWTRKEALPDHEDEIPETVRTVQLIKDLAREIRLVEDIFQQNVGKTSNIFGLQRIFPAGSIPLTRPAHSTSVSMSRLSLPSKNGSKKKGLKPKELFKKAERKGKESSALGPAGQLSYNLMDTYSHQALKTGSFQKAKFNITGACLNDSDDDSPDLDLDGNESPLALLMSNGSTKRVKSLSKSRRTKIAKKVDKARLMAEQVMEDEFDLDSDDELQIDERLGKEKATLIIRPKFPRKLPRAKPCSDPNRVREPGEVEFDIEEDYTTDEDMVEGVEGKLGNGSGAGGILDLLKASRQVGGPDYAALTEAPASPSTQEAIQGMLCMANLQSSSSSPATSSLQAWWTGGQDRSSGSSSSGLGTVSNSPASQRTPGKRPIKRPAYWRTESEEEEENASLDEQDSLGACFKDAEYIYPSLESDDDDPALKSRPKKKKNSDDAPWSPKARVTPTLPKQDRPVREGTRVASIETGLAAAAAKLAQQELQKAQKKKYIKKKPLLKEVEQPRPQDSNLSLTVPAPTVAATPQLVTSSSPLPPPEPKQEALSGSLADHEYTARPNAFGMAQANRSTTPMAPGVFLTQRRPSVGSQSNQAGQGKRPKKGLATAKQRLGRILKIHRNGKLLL
# Outline: as §1
# [7] = target: CHD8 (Homo sapiens, UniProt Q9HCK8); experiment: Affinity pulldown from HeLa nuclear lysate, spectral count of CHD8; format: binding; details: HeLa nuclear extract
# Outline: as §1
# [8] = target: CHD7 (Homo sapiens, UniProt Q9P2D1); experiment: Affinity pulldown from HeLa nuclear lysate, spectral count of CHD7; format: binding; details: HeLa nuclear extract
# CHD7, sequence (Q9P2D1 whole entry): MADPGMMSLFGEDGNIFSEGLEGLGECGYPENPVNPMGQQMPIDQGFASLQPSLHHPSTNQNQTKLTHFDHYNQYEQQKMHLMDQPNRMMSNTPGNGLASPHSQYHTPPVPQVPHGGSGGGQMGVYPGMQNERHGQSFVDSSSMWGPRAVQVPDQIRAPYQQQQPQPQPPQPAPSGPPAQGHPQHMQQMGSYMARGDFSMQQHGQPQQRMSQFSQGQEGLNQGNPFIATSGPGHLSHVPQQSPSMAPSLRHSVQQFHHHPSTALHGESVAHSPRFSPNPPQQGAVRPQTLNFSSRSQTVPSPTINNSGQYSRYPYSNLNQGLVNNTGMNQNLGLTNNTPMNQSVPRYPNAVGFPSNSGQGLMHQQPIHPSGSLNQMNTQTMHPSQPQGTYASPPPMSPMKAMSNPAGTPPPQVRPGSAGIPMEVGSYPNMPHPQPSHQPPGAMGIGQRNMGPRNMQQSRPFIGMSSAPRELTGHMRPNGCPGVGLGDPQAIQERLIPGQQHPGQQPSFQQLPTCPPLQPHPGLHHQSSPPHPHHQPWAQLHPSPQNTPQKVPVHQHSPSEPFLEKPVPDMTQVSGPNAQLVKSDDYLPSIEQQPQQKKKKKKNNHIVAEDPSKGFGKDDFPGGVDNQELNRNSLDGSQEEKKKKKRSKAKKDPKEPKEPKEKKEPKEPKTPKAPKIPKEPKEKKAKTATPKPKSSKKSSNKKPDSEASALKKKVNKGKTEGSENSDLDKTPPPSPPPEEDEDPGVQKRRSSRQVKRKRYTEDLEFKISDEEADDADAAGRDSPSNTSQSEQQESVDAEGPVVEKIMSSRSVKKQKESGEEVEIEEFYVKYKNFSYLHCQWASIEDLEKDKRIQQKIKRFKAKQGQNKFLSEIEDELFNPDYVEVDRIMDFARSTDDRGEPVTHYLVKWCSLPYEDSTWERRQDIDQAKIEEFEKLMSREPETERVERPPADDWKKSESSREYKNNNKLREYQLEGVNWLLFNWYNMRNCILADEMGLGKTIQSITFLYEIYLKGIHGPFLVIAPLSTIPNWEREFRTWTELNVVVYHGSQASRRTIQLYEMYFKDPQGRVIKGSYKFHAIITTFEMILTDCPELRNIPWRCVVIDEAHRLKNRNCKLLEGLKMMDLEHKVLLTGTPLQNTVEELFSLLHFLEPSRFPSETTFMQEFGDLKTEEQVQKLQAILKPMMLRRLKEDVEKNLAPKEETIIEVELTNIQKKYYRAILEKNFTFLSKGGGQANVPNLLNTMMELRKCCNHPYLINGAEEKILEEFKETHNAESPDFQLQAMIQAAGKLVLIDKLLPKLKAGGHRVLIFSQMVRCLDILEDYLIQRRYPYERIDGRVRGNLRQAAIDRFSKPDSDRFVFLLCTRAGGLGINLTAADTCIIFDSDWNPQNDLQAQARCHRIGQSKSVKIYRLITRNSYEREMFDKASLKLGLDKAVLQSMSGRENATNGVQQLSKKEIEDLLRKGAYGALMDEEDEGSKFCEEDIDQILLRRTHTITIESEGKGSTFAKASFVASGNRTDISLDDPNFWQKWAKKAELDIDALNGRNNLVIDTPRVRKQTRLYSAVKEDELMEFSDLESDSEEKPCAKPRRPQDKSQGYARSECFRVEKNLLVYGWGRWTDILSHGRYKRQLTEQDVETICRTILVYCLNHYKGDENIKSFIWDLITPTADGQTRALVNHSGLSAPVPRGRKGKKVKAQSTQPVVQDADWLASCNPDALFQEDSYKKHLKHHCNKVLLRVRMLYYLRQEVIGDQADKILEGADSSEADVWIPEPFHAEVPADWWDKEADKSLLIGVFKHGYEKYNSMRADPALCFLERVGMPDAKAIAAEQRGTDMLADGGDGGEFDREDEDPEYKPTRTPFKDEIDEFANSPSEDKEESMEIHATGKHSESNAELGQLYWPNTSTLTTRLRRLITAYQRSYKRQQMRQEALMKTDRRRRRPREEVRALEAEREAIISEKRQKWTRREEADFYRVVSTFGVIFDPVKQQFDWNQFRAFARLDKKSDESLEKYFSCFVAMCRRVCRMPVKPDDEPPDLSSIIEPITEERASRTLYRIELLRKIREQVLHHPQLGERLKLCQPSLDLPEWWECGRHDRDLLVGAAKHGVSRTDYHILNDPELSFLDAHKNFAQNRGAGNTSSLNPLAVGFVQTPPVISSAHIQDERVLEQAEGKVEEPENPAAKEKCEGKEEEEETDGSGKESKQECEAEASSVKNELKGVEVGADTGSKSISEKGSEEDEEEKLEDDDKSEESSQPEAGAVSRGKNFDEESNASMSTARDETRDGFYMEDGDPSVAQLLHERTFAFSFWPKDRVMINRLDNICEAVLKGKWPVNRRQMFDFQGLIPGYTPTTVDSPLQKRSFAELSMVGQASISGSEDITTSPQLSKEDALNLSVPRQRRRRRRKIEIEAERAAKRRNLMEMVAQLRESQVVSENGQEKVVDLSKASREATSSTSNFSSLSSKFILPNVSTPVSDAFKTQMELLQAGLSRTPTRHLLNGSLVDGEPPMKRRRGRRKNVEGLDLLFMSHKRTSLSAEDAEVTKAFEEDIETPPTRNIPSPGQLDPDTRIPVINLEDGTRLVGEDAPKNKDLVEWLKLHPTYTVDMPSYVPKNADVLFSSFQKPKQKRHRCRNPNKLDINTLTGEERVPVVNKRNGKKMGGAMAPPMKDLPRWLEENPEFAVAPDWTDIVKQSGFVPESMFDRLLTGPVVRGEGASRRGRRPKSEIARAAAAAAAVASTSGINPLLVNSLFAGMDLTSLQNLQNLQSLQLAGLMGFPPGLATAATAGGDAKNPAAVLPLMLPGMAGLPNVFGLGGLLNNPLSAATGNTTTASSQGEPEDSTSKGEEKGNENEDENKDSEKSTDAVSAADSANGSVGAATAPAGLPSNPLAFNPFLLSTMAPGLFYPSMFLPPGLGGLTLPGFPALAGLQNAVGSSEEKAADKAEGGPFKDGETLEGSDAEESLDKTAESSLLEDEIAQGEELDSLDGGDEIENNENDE
# Outline: as §1
# [9] = system: HDAC1/2; experiment: Affinity pulldown from HeLa nuclear lysate, spectral count of HDAC1/2; format: binding, human; details: HeLa nuclear extract
# Outline: as §1
# [10] = 20 μM probe 6, recombinant KDM4A spiked in at 25 nM
smiles,measurement,setting,value
CC(C)[C@H](NC(=O)CNC(=O)CNC(=O)[C@@H](NC(=O)[C@H](Cc1ccc(C(=O)c2ccccc2)cc1)NC(=O)CCOCCOCCOCCOCCNC(=O)CCCC[C@@H]1SC[C@@H]2NC(=O)N[C@@H]21)[C@@H](C)O)C(=O)N[C@@H](CCCCN(C)CCCCN(O)C(=O)/C=C/C(=O)O)C(=O)N[C@@H](CCCCN)C(=O)N1CCC[C@H]1C(=O)N[C@@H](Cc1c[nH]cn1)C(=O)N[C@@H](CCCNC(=N)N)C(N)=O [probe 6] ({Biotin-PEG4}-[Bpa]TGGV[X1]KPHR-NH2),fold increased affinity compared to nonfunctionalized native H3K36me2 histone 20mer peptide,[1],~2 fold
same,pulldown of JHDM1A,[2],complete absence of JHDM1A
same,"spectral count, endogenous",[3]; 20 μM probe 6,6
same,"spectral count, spiked-in",[3]; [10],3
same,"spectral count, endogenous",[4],0
same,"spectral count, spiked-in",[5],5
same,"spectral count, endogenous",[6]; 20 μM probe 6,1
same,"spectral count, spiked-in",[6]; [10],1
same,"spectral count, endogenous",[7]; 20 μM probe 6,2
same,"spectral count, spiked-in",[7]; [10],3
same,"spectral count, endogenous",[8]; 20 μM probe 6,5
same,"spectral count, spiked-in",[8]; [10],1
same,"spectral count, endogenous",[9]; 20 μM probe 6,8
same,"spectral count, spiked-in",[9]; [10],3
